Test results reported in ChEMBL document CHEMBL1128283, “Novel modified carboxy terminal fragments of neuropeptide Y with high affinity for Y2-type receptors and potent functional antagonism at a Y1-type receptor” (J Med Chem, 1995).

Experiments:
[1] = target: T1, Neuropeptide Y receptor type 2 (Rattus norvegicus, UniProt Q9ERC0); test: 50% displacement of specifically bound [3H]NPY2 from rat brain membranes.; type: cell membranes, Membrane
T1 sequence (Q9ERC0 whole entry): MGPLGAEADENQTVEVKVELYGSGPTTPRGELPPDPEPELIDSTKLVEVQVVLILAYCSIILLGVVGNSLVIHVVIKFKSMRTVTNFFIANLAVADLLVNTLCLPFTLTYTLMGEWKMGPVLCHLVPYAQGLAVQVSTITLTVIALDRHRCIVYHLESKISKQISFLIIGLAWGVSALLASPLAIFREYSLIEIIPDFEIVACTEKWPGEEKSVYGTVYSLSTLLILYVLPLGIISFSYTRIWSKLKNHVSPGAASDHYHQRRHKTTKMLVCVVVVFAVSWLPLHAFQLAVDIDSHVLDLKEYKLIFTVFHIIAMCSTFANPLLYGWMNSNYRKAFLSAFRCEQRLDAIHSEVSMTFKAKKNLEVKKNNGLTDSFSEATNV

HEL [2] = test: (§1) Inhibition of NPY1-induced ([Ca2+]) release in HEL cell was determined at 100 nM; type: functional, Homo sapiens; set-up: scale not given: the % may be the effect or the level left
Summary of the method: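 HEL cells loaded with fura-2 and kept in suspension; calcium read as the 340/380 nm ratio. Peptide tested at 100 nM, added 30 s before NPY. Agonist activity expressed as percent of the response to 100 nM NPY. Inhibition measured against the 5 nM NPY response.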

HEL [3] = test: Inhibition of NPY-induced ([Ca2+]) release in HEL cell was determined; type: functional, cell-based; details: Homo sapiens
HEL [4] = test: as §1; type: functional; details: Homo sapiens, read-out: ED50 (the source's name)

Substance | IC50 [1] [nM] | Activity (HEL [2]) [%] | other results
H-YINLITRQRY-NH2 | 30000 | 0 | –
H-YINPIYRLRY-NH2 [listing 2 of 2 here] | – | – | IC50 (HEL [3]): 100 nM
H-RHYINLITRQRY-NH2 [listing 2 of 2 here] | – | 0 | –
H-IYRLRY-NH2 | 2950 | – | –
H-TRQRY-NH2 | > 100000 | – | –
H-INLIYRLRY-NH2 [listing 2 of 2 here] | – | 33 | –

The next lines start with results.

IC50 [1] [nM] | Substance | Activity (HEL [2]) [%] | other results
44 | H-YINPIYRLRY-NH2 [listing 1 of 2 here] | – | –
310 | H-NLIYRLRY-NH2 | – | –
400 | H-LIYRLRY-NH2 | – | –
1300 | H-RHYINLITRQRY-NH2 [listing 1 of 2 here] | – | –
174 | H-INPIYRLRY-NH2 | – | IC50 (HEL [3]): 9 nM
37 | H-INLIYRLRY-NH2 [listing 1 of 2 here] | – | –
2100 | H-YINLITRLY-NH2 | 0 | –
8 | H-YINLIYRLRY-NH2 | – | EC50 (HEL [4]): 8.8 nM
12 | H-RHYINLIYRLRY-NH2 | 100 | –
12 | H-HYINLIYRLRY-NH2 | 100 | –
